Holding throughout (details): stereoisomer not certain
In one experiment the target is T1, UniProt Q8VF24.
T1 sequence (whole entry): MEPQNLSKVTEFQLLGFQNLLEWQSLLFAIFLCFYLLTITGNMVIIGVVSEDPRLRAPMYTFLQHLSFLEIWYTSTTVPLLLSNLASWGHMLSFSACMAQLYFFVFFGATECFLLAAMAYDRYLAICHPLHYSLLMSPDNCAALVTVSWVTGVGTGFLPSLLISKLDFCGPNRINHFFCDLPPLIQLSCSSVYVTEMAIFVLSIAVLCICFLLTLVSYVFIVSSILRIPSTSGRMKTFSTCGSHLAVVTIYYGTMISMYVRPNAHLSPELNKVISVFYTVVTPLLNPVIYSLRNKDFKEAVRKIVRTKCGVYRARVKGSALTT
The essentials: (§1)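 Assay methods differ from source to source, frequently being transient luciferase assays in mammalian cell lines. For each receptor–molecule pair, the label responsive (active) applies when the original authors judged the measured signal statistically different from baseline, and non-responsive (inactive) applies otherwise.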

For a further experiment, the target named is T2, UniProt Q8VF43.
T2 sequence (whole entry): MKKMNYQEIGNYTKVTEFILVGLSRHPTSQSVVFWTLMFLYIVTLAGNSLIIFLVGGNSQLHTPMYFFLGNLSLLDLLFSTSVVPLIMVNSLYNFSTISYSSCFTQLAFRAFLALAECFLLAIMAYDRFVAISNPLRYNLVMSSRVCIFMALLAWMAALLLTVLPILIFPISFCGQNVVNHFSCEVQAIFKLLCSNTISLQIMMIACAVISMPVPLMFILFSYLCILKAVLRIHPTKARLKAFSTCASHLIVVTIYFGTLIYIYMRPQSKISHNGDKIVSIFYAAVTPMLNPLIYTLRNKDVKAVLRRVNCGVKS
The gist of the method: as §1

The target in another experiment is T3, UniProt Q8VF44.
T3 sequence (whole entry): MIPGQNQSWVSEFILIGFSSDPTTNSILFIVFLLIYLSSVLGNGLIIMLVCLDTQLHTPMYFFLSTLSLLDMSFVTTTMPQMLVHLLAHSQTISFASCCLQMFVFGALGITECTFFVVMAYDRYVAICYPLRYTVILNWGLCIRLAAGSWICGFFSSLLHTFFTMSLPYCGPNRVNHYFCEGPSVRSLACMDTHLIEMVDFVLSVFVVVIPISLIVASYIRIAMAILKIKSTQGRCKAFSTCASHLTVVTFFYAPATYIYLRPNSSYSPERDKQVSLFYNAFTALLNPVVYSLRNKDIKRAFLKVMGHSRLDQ
The essentials: as §1

The target of another experiment is T4, UniProt Q8VF52.
T4 sequence (whole entry): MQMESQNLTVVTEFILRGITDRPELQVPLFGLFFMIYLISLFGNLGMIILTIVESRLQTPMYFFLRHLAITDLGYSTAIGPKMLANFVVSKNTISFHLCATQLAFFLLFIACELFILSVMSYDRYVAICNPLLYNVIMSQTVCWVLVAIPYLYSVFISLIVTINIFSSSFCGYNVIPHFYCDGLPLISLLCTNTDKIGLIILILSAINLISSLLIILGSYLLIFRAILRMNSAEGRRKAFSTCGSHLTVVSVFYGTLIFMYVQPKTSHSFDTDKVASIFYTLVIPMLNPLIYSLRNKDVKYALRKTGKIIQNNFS
The gist of the method: as §1

The target of another experiment is T5, UniProt Q8VFG6.
T5 sequence (whole entry): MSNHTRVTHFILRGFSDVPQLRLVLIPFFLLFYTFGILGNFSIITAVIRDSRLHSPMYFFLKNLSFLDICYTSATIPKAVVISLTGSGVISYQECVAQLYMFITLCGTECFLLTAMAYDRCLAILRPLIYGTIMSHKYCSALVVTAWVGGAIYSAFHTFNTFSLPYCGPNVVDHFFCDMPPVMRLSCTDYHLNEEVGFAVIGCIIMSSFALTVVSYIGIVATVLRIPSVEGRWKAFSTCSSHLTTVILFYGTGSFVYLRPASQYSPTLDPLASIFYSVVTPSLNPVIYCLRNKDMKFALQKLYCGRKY
The essentials:
as §1

For the next experiment, the target named is T6, UniProt Q8VFM8.
T6 sequence (whole entry): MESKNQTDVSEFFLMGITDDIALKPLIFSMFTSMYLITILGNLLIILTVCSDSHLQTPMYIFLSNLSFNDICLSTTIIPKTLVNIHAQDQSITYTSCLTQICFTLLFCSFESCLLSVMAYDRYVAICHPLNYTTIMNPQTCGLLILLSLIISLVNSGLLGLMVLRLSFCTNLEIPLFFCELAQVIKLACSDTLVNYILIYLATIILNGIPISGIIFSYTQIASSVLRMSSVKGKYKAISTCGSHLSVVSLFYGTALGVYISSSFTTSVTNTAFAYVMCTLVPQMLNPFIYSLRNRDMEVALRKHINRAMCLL
The essentials:
as §1

The target in the next experiment is UniProt Q8VF06. The gist of the method: as §1
Chain of UniProt Q8VF06 (Q8VF06 as listed by the source): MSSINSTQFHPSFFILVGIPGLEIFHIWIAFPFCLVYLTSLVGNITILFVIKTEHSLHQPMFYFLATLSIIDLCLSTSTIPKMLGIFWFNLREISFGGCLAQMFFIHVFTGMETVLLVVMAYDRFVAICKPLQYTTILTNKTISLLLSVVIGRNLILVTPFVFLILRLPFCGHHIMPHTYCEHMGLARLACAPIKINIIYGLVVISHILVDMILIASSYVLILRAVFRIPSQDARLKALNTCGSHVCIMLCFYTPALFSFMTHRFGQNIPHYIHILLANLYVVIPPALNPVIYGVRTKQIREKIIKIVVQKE
The next experiment concerns the target UniProt Q8VF73. The gist of the method:
as §1

Another experiment addresses UniProt Q8VFB8. The essentials:
as §1

Chain of UniProt Q8VF73 (Q8VF73 as listed by the source): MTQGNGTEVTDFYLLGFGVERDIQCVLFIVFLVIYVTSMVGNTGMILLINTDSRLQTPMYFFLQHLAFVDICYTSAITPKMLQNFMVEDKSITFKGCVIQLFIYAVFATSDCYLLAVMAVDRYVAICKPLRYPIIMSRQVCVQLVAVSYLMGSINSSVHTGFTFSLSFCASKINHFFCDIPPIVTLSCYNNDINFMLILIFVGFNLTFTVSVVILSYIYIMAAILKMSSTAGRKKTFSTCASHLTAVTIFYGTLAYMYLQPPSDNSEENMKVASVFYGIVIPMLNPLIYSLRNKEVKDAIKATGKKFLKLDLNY
Chain of UniProt Q8VFB8 (Q8VFB8 as listed by the source): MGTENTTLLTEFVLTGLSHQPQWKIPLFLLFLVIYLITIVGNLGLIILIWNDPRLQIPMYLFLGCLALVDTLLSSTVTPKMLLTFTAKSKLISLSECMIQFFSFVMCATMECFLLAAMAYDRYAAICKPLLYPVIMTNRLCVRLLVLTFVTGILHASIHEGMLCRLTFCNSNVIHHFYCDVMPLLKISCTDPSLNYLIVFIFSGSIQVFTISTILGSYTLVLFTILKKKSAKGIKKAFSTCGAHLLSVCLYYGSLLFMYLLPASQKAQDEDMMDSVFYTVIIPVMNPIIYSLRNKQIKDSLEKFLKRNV

`CCCCCC=O`: the “odorant receptor agonist call” value with UniProt Q8VF24, with UniProt Q8VF43, with UniProt Q8VF44, in the experiment with UniProt Q8VF52, with UniProt Q8VFG6 and in the experiment with UniProt Q8VFM8 was “inactive” in each case.
As for `CCCCCCCCCCC(=O)O`, the “odorant receptor agonist call” value in the experiment with UniProt Q8VF06 is “inactive”.
As for `O=C(O)CCCCCBr`, the “odorant receptor agonist call” value with UniProt Q8VF06, with UniProt Q8VF43, in the experiment with UniProt Q8VF52 and in the experiment with UniProt Q8VFM8 was “inactive” throughout.
For `CCCCCC(=O)CC`, the “odorant receptor agonist call” value with UniProt Q8VF24, in the experiment with UniProt Q8VF43, with UniProt Q8VF44, in the experiment with UniProt Q8VF52, in the experiment with UniProt Q8VFG6 and with UniProt Q8VFM8 was “inactive” each time.
On to `COc1cc(C(=O)O)ccc1O`, for which the “odorant receptor agonist call” value with UniProt Q8VF24, with UniProt Q8VF43, with UniProt Q8VF44, with UniProt Q8VF52, in the experiment with UniProt Q8VFG6 and with UniProt Q8VFM8 was “inactive” throughout.
On to `CCCCCCCCCCCO`, for which the “odorant receptor agonist call” value in the experiment with UniProt Q8VF06 is “active”. For the same compound, the “odorant receptor agonist call” value with UniProt Q8VF43, in the experiment with UniProt Q8VF52 and with UniProt Q8VFM8 was “inactive” throughout.
For `CCCCCCCCCS`, the “odorant receptor agonist call” value in the experiment with UniProt Q8VF24, with UniProt Q8VF43, in the experiment with UniProt Q8VF44, with UniProt Q8VF52, in the experiment with UniProt Q8VFG6 and with UniProt Q8VFM8 was “inactive” in each case.
For `CCCCC(=O)CC`, the “odorant receptor agonist call” value with UniProt Q8VF24, with UniProt Q8VF43, with UniProt Q8VF44, in the experiment with UniProt Q8VF52, with UniProt Q8VFG6 and in the experiment with UniProt Q8VFM8 was “inactive” in each case.
Turning to `CCCCCCC(C)=O`, the “odorant receptor agonist call” value in the experiment with UniProt Q8VF24, with UniProt Q8VF43, in the experiment with UniProt Q8VF44, with UniProt Q8VF52, with UniProt Q8VFG6 and with UniProt Q8VFM8 was “inactive” each time.
On to `CCCCCCCCCO`, for which the “odorant receptor agonist call” value in the experiment with UniProt Q8VF06, with UniProt Q8VF24, with UniProt Q8VF43, in the experiment with UniProt Q8VF44, with UniProt Q8VF52 and in the experiment with UniProt Q8VFG6 was “inactive” each time. Besides, the “odorant receptor agonist call” value with UniProt Q8VFM8 is “inactive”.
For `O=C1CCOc2ccccc21`, the “odorant receptor agonist call” value with UniProt Q8VF24, in the experiment with UniProt Q8VF43, with UniProt Q8VF44 and with UniProt Q8VFM8 was “inactive” in each case. For the same compound, the “odorant receptor agonist call” value in the experiment with UniProt Q8VF52, in the experiment with UniProt Q8VF73, with UniProt Q8VFB8 and in the experiment with UniProt Q8VFG6 was “active” throughout.
In the case of `CCCCCCC=CC=O`, the “odorant receptor agonist call” value with UniProt Q8VF43, in the experiment with UniProt Q8VF52 and with UniProt Q8VFM8 was “inactive” throughout.
As to `CC(C)=CCCC(C)CCO` (centres undefined), the “odorant receptor agonist call” value with UniProt Q8VF24, with UniProt Q8VF43, with UniProt Q8VF44, with UniProt Q8VF52, with UniProt Q8VFG6 and with UniProt Q8VFM8 was “inactive” each time.
With `CCc1occc(=O)c1O`, the “odorant receptor agonist call” value with UniProt Q8VF43, with UniProt Q8VF52 and in the experiment with UniProt Q8VFM8 was “inactive” in each case.
For the compound `CSSCc1ccco1`, the “odorant receptor agonist call” value in the experiment with UniProt Q8VF43, in the experiment with UniProt Q8VF52 and in the experiment with UniProt Q8VFM8 was “inactive” throughout.
As to `CCCC(=O)C(C)=O`, the “odorant receptor agonist call” value with UniProt Q8VF24, with UniProt Q8VF43, with UniProt Q8VF44, in the experiment with UniProt Q8VF52, with UniProt Q8VFG6 and with UniProt Q8VFM8 was “inactive” in each case.
Take `C=C(C)C1CCC(C)C(O)C1` (centres undefined): the “odorant receptor agonist call” value with UniProt Q8VF43, in the experiment with UniProt Q8VF52 and in the experiment with UniProt Q8VFM8 was “inactive” in each case.
Take `CCC(=O)C(=O)CC`: the “odorant receptor agonist call” value with UniProt Q8VF24, in the experiment with UniProt Q8VF43, in the experiment with UniProt Q8VF44, in the experiment with UniProt Q8VF52, in the experiment with UniProt Q8VFG6 and in the experiment with UniProt Q8VFM8 was “inactive” each time.
For the compound `CCCCCCCCCC(=O)[O-].[H+]`, the “odorant receptor agonist call” value in the experiment with UniProt Q8VF24, with UniProt Q8VF43, with UniProt Q8VF44, with UniProt Q8VF52, with UniProt Q8VFG6 and in the experiment with UniProt Q8VFM8 was “inactive” each time.
`C=C(C)C1CCC2(C)OC2C1` (centres undefined): the “odorant receptor agonist call” value with UniProt Q8VF43, in the experiment with UniProt Q8VF52 and in the experiment with UniProt Q8VFM8 was “inactive” in each case.
`CC(=O)OCC=C(C)C`: the “odorant receptor agonist call” value in the experiment with UniProt Q8VF24, in the experiment with UniProt Q8VF43, in the experiment with UniProt Q8VF44, in the experiment with UniProt Q8VF52, with UniProt Q8VFG6 and with UniProt Q8VFM8 was “inactive” throughout.
For the compound `O=c1ccc2ccccc2o1`, the “odorant receptor agonist call” value with UniProt Q8VF24, in the experiment with UniProt Q8VFB8 and with UniProt Q8VFG6 was “inactive” in each case. The “odorant receptor agonist call” value with UniProt Q8VF44, with UniProt Q8VF52 and with UniProt Q8VF73 was “active” each time.
As to `CCCCCOC(=O)CC`, the “odorant receptor agonist call” value with UniProt Q8VF43, in the experiment with UniProt Q8VF52 and in the experiment with UniProt Q8VFM8 was “inactive” each time.

Source of the values: the M2OR odorant receptor database.
